High-throughput results: PubChem BioAssay, Johns Hopkins Ion Channel Center
This is a sample that favours compounds with a hit; in the whole collection about 2.3% have one here.
TRPC6 inhibitor: mouse TRPC6 channel inhibitors, primary screen, cell-based, HEK293, membrane potential dye; Short transient receptor potential channel 6 (Mus musculus), Q61143; ACh-evoked depolarization; active compounds read low; B-score at 10 µM; hit rate 1.1% among 310,000;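 active = B-score under library mean minus 3 SD, initial fluorescence not abnormally high, positive integrated signal ratio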;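 note: B-score derived from integrated fluorescence ratio over the kinetic read; more negative B-score means stronger inhibition of depolarization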
Target sequence (Q61143 whole entry, looked up): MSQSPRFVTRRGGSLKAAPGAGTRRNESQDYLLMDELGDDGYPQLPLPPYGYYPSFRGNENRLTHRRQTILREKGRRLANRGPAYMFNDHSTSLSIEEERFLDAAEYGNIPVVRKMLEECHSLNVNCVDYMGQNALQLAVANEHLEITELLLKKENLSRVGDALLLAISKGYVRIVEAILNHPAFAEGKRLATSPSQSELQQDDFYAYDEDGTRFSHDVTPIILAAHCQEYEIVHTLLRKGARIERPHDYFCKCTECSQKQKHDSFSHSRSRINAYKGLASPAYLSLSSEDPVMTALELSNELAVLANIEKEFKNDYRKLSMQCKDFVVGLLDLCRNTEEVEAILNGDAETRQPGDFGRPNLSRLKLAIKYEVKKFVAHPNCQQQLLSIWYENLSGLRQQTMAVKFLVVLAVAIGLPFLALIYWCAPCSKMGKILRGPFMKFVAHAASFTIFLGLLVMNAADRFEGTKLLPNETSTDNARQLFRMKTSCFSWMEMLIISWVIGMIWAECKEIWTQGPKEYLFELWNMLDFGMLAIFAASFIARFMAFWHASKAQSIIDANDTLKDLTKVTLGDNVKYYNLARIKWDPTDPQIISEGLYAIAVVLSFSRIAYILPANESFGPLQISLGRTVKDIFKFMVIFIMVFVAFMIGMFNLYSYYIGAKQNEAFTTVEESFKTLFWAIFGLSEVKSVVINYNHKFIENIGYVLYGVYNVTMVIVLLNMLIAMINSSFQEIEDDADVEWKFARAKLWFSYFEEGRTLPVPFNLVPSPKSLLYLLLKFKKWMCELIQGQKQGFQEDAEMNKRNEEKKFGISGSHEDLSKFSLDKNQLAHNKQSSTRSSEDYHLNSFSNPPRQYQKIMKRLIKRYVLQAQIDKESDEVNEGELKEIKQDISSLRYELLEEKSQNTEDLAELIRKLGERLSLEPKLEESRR
TRPC4 block: inhibitors of mouse TRPC4 channel, primary screen, Fluo4 calcium, HEK293 TRPC4beta/mu-opioid cells. DAMGO-evoked Fluo4 calcium flux; active compounds read low. hit rate 0.39% among 300,000. AID 2247, 2010. B-score at 10 µM;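 active = B-score over 3 SD under the library average, no early fluorescence shift, positive overall ratio signal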
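Assay system: TRPC4beta/mu-opioid receptor HEK293 cell line; compound dosing: single concentration per test compound; detection: Fluo4 Ca2+ flux fluorescence; evaluation: per-well B score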
TRPC4 PAM: positive allosteric modulators of TRPC4, primary screen, cell-based, mouse TRPC4beta, HEK293 mu-opioid, Fluo-4 calcium. AID 2227, 2009. B-score at 10 µM. hit rate 0.42% among 310,000. DAMGO EC20, Fluo-4 Ca2+ flux; active compounds read high. Short transient receptor potential channel 4 (Mus musculus), Q9QUQ5;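 active = B-score of calcium response area above 5 SD of library B-scores, with initial fluorescence ratio within 5 SD of library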;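 note: B-score of integrated fluorescence ratio over time as area under calcium response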
TRPC4 agonist: activators of mouse TRPC4 channel, primary screen, Fluo4 calcium, HEK293 TRPC4beta/mu-opioid cells. B-score at 10 µM. Short transient receptor potential channel 4 (Mus musculus), Q9QUQ5. Fluo4 calcium fluorescence; active compounds read high. hit rate 0.49% among 310,000;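 active = B-score above 5 SD of library B-scores, and initial fluorescence ratio not above library mean plus 5 SD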;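 note: positive B-score marks a calcium rise read as TRPC4 activation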
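System – HEK293 cells stably co-expressing mouse TRPC4beta and mu-opioid receptor · Signal – Fluo4 calcium-sensitive dye fluorescence, kinetic, 1 Hz baseline · Benchmarks – buffer (low) and maximal DAMGO (high) · Read-out – B score of integrated fluorescence ratio per well · Incubation – dye loading 45 min room temperature, 110 s kinetic read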
TRPC6 activator: mouse TRPC6 channel activators, primary screen, cell-based, HEK293, membrane potential dye. Short transient receptor potential channel 6 (Mus musculus), Q61143. HEK293-TRPC6 membrane potential dye fluorescence; active compounds read high. B-score at 10 µM. hit rate 0.13% among 310,000. AID 2550, 2010;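 active = B-score of the integrated fluorescence ratio above library mean plus 3 SD, and starting fluorescence ratio within library mean plus 5 SD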;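 note: higher score means more depolarization so channel activation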
Active calls of the source: *; i = inactive; . = no result given.

SMILES	TRPC6 inhibitor	TRPC4 block	TRPC4 PAM	TRPC4 agonist	TRPC6 activator
CN(CC(=O)Nc1ccc(OC(F)(F)F)cc1)S(=O)(=O)c1cnc[nH]1	i	i	i	i	i
C=CCNC(=S)N1CCN(c2ccccc2Cl)CC1	i	i	i	i	i
Cc1cccc(Cn2c(=O)c3c(nc4n3CCCN4Cc3ccccc3)n(C)c2=O)c1	i	i	20*	i	i
Cc1cc(C)c2c(n1)SCC(=O)N2CC(=O)Nc1ccccc1Cl	i	i	i	i	i
COc1ccc(-c2cc(C(=O)N3CC(C)CC(C)C3)c3ccccc3n2)cc1 (stereo not given)	i	i	18*	i	i
CC(C)(C)c1ccc(OCC(=O)Nc2ccc3c4c(cccc24)C(=O)NC3=O)cc1	i	i	i	i	i
CC(OC(=O)CCCCCN=C1NS(=O)(=O)c2ccccc21)C(=O)Nc1cc(Cl)cc(Cl)c1 (stereo not given)	i	i	i	i	i
COc1cccc(-c2nn(-c3ccccc3)cc2CO)c1	i	i	i	i	i
Cc1ccc(C(CNS(=O)(=O)c2ccc([N+](=O)[O-])cc2)N2CCN(C)CC2)cc1 (stereo not given)	i	-6*	i	i	i
CCOCCCNC(=S)N(CCCN(C)C)Cc1cc2cc3c(cc2[nH]c1=O)OCCO3	i	i	i	i	i
CCCCC/C(=N\NC(=O)Nc1ccccc1)c1ccccc1	i	i	i	i	i
CCN(CC(=O)NC1CCS(=O)(=O)C1)S(=O)(=O)c1ccc(C)cc1C (stereo not given)	i	i	i	i	i
O=C(CCS(=O)(=O)c1ccc(Cl)cc1)Nc1nnc(-c2ccco2)o1	i	i	i	i	i
Cc1cc(C(=O)CN2C(=O)NC(CC(C)C)C2=O)c(C)n1-c1ccccc1F (stereo not given)	i	i	i	i	i
O=c1[nH]c2ccccc2c(O)c1-c1ccccc1	i	i	i	i	i
CCn1cc(CNCc2cn(-c3ccccc3C)nc2-c2ccc(OC)c(F)c2)cn1	i	i	i	129*	i
CCn1c(N2CCN(C(=S)NCCc3ccccc3)CC2)nc2ccccc21	i	i	i	87*	i
CC(C)n1c(SCC(=O)N2c3ccccc3Sc3ccccc32)nc2c1c(=O)n(C)c(=O)n2C	i	i	17*	i	i
CC(=O)Oc1c(C)c(OC(C)=O)c2c(c1C(C)=O)OC1CC(=O)C(C(C)=O)=C(O)C21C (stereo not given)	i	i	i	i	i
CCCCCSc1nnc2c(n1)OC(c1cccn1C)N(C(C)=O)c1ccccc1-2 (stereo not given)	i	i	i	193*	i
Cc1ncc(CN2CCN(CCc3ccccc3)C(CCO)C2)s1 (stereo not given)	i	i	i	i	i
CCCN1C2=NCCN2c2cc(C)c(C)cc21	i	-7*	i	i	i
CCOc1ccc(NS(=O)(=O)c2ccc(NC(=S)NC(=O)CC(C)C)cc2)cc1	i	i	22*	i	i
Cc1nc(S/C(=C/c2ccc(-c3cc(Cl)ccc3C)o2)C(=O)O)n[nH]1	i	-6*	i	i	i
CC1CCC2C(=O)N(c3ccc(NC4CCN(Cc5ccccc5)CC4)c([N+](=O)[O-])c3)C(=O)C2C1 (stereo not given)	i	i	i	72*	i
SMILES	TRPC6 inhibitor	TRPC4 block	TRPC4 PAM	TRPC4 agonist	TRPC6 activator
COc1cc2ccccc2cc1C(=O)NCC(c1cccs1)N(C)C (stereo not given)	i	i	i	179*	i
CCN(CC)CCCNC(=O)c1cc2c(-c3cccc(OC)c3)nn(C)c2s1	i	i	13*	79*	i
CCOC(=O)c1cc(C#N)c(Oc2ccc(F)cc2)nc1-c1ccccc1	i	-5*	i	i	i
CN(C)CCSc1nnc2sc3ccccc3n12	i	i	11*	i	i
C=CC(n1cncn1)C(O)(c1ccccc1)c1ccccc1 (stereo not given)	i	i	i	i	i
O=C(Nc1ncc(Br)s1)C(Cc1ccccc1)n1cccc1 (stereo not given)	i	i	36*	i	i
CCCCCCCc1c(O)nc(SCCN(C)C)[nH]c1=O	i	i	10*	81*	i
COc1ccc(OC)c(NC(=O)CSc2nnc(C3CCCCC3)n2N)c1	i	i	i	i	i
CCOCCOC(=O)c1cccc2c1-c1ccccc1C2=O	i	i	i	i	i
CCOC(=O)c1[nH]ncc1CN1CCCC(C(=O)c2cccc3ccccc23)C1 (stereo not given)	i	i	i	i	i
O=C(NNC(=S)NC(=O)c1cccc([N+](=O)[O-])c1)c1ccc(Br)cc1	i	i	i	79*	i
O=C(NCc1ccccn1)C1CCCN(Cc2cnn(-c3ccccc3)c2-n2cccc2)C1 (stereo not given)	i	.	i	53*	i
Cc1ccc(S(=O)(=O)c2cn(C)c3cc(N4CCN(C)CC4)c(F)cc3c2=O)c(C)c1	i	i	i	i	i
Cc1cc(N2CCN(C)CC2)nc2ccc(NC(=S)NC3CC3)cc12	i	i	i	i	i
CCCCC(=O)Nc1cc(N(C)C)nc2ccccc12	i	i	i	i	i
Cc1nn(-c2ccccc2)c(Cl)c1/C=N/Nc1ccc(S(=O)(=O)Nc2ccccc2C(=O)O)cc1[N+](=O)[O-]	i	-6*	i	i	i
CCCn1cc(CN2CCCC(C(=O)c3ccc4c(c3)OCO4)C2)c(C)n1 (stereo not given)	i	i	i	i	i
COc1cc(/C=C2\C(=O)N(c3ccc(NC(C)=O)cc3)N=C2c2ccccc2)ccc1O	i	i	15*	i	i
COc1ccccc1C(=O)NCC(=O)N/N=C(\C)Cc1ccccc1	i	i	i	i	i
Cc1cccc(N(Cc2ccccc2)C(=O)CSC(C)C(=O)Nc2cc(C)on2)c1 (stereo not given)	i	-6*	i	i	i
Cc1ccc(OCCN2CCN(C(=O)CCC(=O)Nc3nnc(CC(C)C)s3)CC2)cc1	i	i	i	i	i
COc1ccc(CN2CCN(C(=O)c3ccc(F)cc3)CC2)c(OC)c1	i	-6*	i	i	i
CCCC1NC(C(=O)O)Cc2c1[nH]c1ccccc21 (stereo not given)	i	-6*	i	i	i
CCn1ccnc1CNC(=O)c1ccc2oc(CCCc3ccccc3)nc2c1	i	-6*	i	i	i
